Source: PubChem BioAssay
Activity calls are given as the source filed them.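 How the source made its calls, unless noted: active means Her2 level under about 52% in both replicate screens, with viability over 70% of control (limit read from the data); inconclusive means Her2 under the limit in one screen only, or viability under 70%; inactive means Her2 level above the set limit.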

Columns and labels:
[1] = Her2 expression decrease, cell viability multiplex – SKBR3 breast tumor cells, AlphaScreen, ATP viability, primary screen (AID 461); details: SKBR3 Her2 protein level, 18-24 h, measured here: SKBR3 viability, ATP luminescence, at 10 µM;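 on Her2 level: lower value means less Her2 protein in the cells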;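 on viability: percent of carrier control wells set as 100% viability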
[2] = biological target: Receptor tyrosine-protein kinase erbB-2 (Homo sapiens) (UniProt P04626); assay: as above; details: 18-24 h, at 10 µM, stronger effect = lower value
[3] = reduced viability of SK-BR-3 breast cancer cells – cell-based, 24 h, human, pilot screen (AID 572;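 active means viability at or below 10% of carrier control in both of two separate runs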;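 further: compound exposure lasted between 18 and 24 h rather than exactly 24 h; 100% = carrier-treated control wells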); details: SK-BR-3 viability, CellTiter-Glo luminescence, at 10 µM, stronger effect = lower value
[4] = HUVEC growth inhibition – cell-based, human, primary screen (AID 575;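 active means viability at or below 30% in both replicate assays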;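 further: 100% = median of untreated cell wells with 0.1% DMSO on each plate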); details: HUVEC proliferation, CellTiter-Glo luminescence, 72 h; at 10 µM; stronger effect = lower value
In short: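 system = HUVEC primary cells | amount = 1250 cells/well | buffer or medium = supplemented EBM, 2% fetal bovine serum | dosing = single-point 10 µM, DMSO 0.1% final | times = 72 h compound incubation | detection = CTG luminescence | read-out = % viability relative to median vehicle-well signal on each plate | control set = vehicle and MePR control wells | format = collagen-coated 384-well format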

[5] = H69AR cell proliferation blockers – human, duplicate replicates, primary screen (AID 580;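 active means viability at or under a set limit in both replicates, limit being median viability minus 3 SD, cut at about 48% in these data, passing the limit was not always enough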;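 further: 100% = mean luminescence of untreated wells and 0% = no signal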); details: H69AR lung tumor cells viability, ATP luminescence, 72 h; at 10 µM; stronger effect = lower value
[6] = MRP1 drug-resistance reversers in H69AR cells – cell-based, doxorubicin co-treatment, pilot screen (AID 601;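 active means viability loss from added drug above about 55%, and viability with drug at most 40%, in both replicates, limit read from the data, passing the limit was not always enough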); details: CellTiter-Glo, 72 h, at 10 µM; for differential viability (reversal): stronger effect = higher value
[7] = yeast transport mutant growth inhibition pilot in 384-well plates, post-Golgi transport modulator project (AID 636; in the data active means inhibition above about 31%); details: absorbance 615 nm, about 18 h, stronger effect = higher value
[8] = growth suppression of yeast trafficking mutant, preliminary HTS, modulators of trafficking downstream of Golgi apparatus project, 1536-format plate, OD 615 nm (AID 637; in the data active means inhibition above about 30%); details: yeast transport mutant growth, absorbance 615 nm, 18 h; stronger effect = higher value
[9] = H69AR cells + 2 uM doxorubicin, measured here: viability with 2 uM doxorubicin, stronger effect = lower value
[10] = H69AR cells, compound alone cytotoxicity

Sequence of Receptor tyrosine-protein kinase erbB-2 (Homo sapiens) (P04626 whole entry, looked up): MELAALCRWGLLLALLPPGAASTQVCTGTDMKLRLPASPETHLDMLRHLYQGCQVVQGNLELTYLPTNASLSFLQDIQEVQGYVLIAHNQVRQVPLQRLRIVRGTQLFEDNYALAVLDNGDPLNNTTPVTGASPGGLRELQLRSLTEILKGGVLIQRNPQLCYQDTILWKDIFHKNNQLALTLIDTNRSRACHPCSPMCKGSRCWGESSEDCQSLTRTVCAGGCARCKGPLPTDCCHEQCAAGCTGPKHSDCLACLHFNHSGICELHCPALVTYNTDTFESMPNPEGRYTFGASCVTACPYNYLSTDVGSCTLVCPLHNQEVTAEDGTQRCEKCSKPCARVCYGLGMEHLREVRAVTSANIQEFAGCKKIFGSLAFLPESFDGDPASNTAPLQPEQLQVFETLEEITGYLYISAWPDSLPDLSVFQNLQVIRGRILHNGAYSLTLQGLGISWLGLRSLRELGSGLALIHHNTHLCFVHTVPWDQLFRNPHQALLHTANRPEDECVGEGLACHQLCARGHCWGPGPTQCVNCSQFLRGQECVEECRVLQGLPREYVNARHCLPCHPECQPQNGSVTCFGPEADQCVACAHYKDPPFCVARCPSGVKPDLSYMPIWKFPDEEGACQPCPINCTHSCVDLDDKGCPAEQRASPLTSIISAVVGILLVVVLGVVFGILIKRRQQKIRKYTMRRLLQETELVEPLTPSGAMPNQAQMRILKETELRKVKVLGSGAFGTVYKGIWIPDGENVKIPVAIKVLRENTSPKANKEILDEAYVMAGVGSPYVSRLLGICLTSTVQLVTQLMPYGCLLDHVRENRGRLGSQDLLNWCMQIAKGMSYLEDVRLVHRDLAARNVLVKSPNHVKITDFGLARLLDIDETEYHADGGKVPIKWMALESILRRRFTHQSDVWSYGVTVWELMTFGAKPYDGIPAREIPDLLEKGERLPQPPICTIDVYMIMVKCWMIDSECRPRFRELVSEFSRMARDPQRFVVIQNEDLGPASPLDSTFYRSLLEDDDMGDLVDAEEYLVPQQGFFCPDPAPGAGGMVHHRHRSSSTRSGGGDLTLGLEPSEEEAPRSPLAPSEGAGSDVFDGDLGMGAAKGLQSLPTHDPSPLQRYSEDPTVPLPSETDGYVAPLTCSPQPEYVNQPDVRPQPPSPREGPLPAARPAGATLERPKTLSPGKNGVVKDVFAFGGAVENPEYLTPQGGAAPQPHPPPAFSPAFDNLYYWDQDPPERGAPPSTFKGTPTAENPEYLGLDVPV

Compound | viability [1] | Her2 level [2] | viability [3] | viability [4] | viability [5] | differential viability (reversal) ([6]; H69AR cells + 2 uM doxorubicin) | viability [6, 9] | viability [6, 10] | inhibition [7] | inhibition [8]
COc1cccc(NC(=O)N2CCN(c3cccc(C)c3C)CC2)c1 | 102% | 72.5% (inactive) | 102% (inactive) | 68.5% (inactive) | 82.8% (inactive) | -4.58% (inactive) | 87.4% | 82.8% | 1.82% (inactive) | -3% (inactive)
CCn1c(=O)c(C(=O)NCc2ccc(OC)cc2)c(O)c2ccccc21 | 86.5% | 89.5% (inactive) | 86.5% (inactive) | 46.7% (inactive) | 73.2% (inactive) | -13.4% (inactive) | 86.7% | 73.2% | -3.46% (inactive) | -8.5% (inactive)
Cc1nnc(SCc2cnc(-c3ccccc3)o2)[nH]c1=O | 94% | 86% (inactive) | 94% (inactive) | 86.7% (inactive) | 98% (inactive) | 12.2% (inactive) | 85.8% | 98% | 2.76% (inactive) | -0.66% (inactive)
COc1cccc(OC)c1OCCN1CCN(C(=O)c2ccco2)CC1 | 86.5% | 88.5% (inactive) | 86.5% (inactive) | 107% (inactive) | 95.8% (inactive) | 10.7% (inactive) | 85% | 95.8% | -6.85% (inactive) | -4.92% (inactive)
CC(C)(C)n1nc2c(c1NC(=O)COc1ccc(Cl)cc1)CSC2 | 97.5% | 79.5% (inactive) | 97.5% (inactive) | 80.5% (inactive) | 91.4% (inactive) | -10.3% (inactive) | 102% | 91.4% | -5% (inactive) | -0.16% (inactive)
Cc1ccc(S(=O)(=O)N(C)Cc2cc3ccccc3[nH]c2=O)cc1 | 114% | 86.5% (inactive) | 114% (inactive) | 111% (inactive) | 91.5% (inactive) | 3.6% (inactive) | 87.9% | 91.5% | 0.26% (inactive) | -6.91% (inactive)
COc1ccc2c(c1)CCc1c(C(=O)N3CCCc4ccccc43)noc1-2 | 98% | 87% (inactive) | 98% (inactive) | 80.8% (inactive) | 81.1% (inactive) | 3% (inactive) | 78.1% | 81.1% | -6.05% (inactive) | -8.91% (inactive)
CCN(CC)S(=O)(=O)c1cccc(-c2nnc(SCC(N)=O)n2CCc2ccccc2)c1 | 102% | 108% (inactive) | 102% (inactive) | 91% (inactive) | 74.7% (inactive) | -9.28% (inactive) | 84% | 74.7% | -2.21% (inactive) | -6.35% (inactive)
Cc1ccc(S(=O)(=O)NCCCCC(NC(=O)OC(C)(C)C)C(=O)O)cc1 (stereo not given) (tested in a mixture with another compound) | 91.5% | 92.5% (inactive) | 91.5% (inactive) | 125% (inactive) | 104% (inactive) | 7.71% (inactive) | 96.8% | 104% | -3.68% (inactive) | 8.52% (inactive)
COc1cccc(NC(=O)N2CCN(C(=O)C(Cc3ccc(OC)c(OC)c3)NC(C)=O)CC2)c1 (stereo not given) | 97% | 124% (inactive) | 97% (inactive) | 91.1% (inactive) | 90.7% (inactive) | 2.21% (inactive) | 88.5% | 90.7% | -4.62% (inactive) | -7.5% (inactive)
Oc1cc(NCc2cccnc2)ccc1-c1nc2ccccc2o1 | 86.5% | 94% (inactive) | 86.5% (inactive) | 97.2% (inactive) | 82.7% (inactive) | -7.37% (inactive) | 90.1% | 82.7% | 1.17% (inactive) | 10.8% (inactive)
Cc1cc(C)n(CC2CC(=O)N(c3ccc(Cl)c(Cl)c3)C2=O)n1 (stereo not given) | 112% | 96.5% (inactive) | 112% (inactive) | 89.9% (inactive) | 104% (inactive) | 10.4% (inactive) | 93.4% | 104% | -4.79% (inactive) | -9.05% (inactive)
CC12CN3CC(C)(CN(C1)C3c1cc(Br)ccc1O)C2=O (stereo not given) | 95.5% | 124% (inactive) | 95.5% (inactive) | 87% (inactive) | 100% (inactive) | 1.15% (inactive) | 98.9% | 100% | -0.65% (inactive) | -3.83% (inactive)
O=C(Oc1cccc2cccnc12)c1cccc(-n2cnnn2)c1 | 104% | 82% (inactive) | 104% (inactive) | 60.3% (inactive) | 91.9% (inactive) | 15.1% (inactive) | 76.8% | 91.9% | -2.53% (inactive) | 5.97% (inactive)
CCOC(=O)Cn1nc(-c2ccc(C)cc2)ccc1=O | 99% | 115% (inactive) | 99% (inactive) | 94.1% (inactive) | 100% (inactive) | 15.4% (inactive) | 84.6% | 100% | -5.32% (inactive) | 7.21% (inactive)
CCN(CC)CCNC(=O)CCn1c(=S)[nH]c2cc3c(cc2c1=O)OCO3 | 79% | 89.5% (inactive) | 79% (inactive) | 89.8% (inactive) | 90.1% (inactive) | 0.295% (inactive) | 89.8% | 90.1% | -4.59% (inactive) | -2.3% (inactive)
